{"source": "ChEMBL document CHEMBL3112586", "about": "“Synthesis of neolignans as microtubule stabilisers” (Bioorg Med Chem, 2014)", "key": {"[1]": {"test_system": "MCF7", "assay": "Induction of microtubule polymerization in human MCF7 cells assessed as actin-tubulin cytoskeleton stabilization at 10 to 40 uM by confocal microscopy", "format": "cell-based", "method_in_brief": "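MCF-7 cells treated, immunostained for actin and tubulin, and examined by confocal microscopy; paclitaxel-treated cells as positive control.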"}, "[2]": {"biological_target": "Tubulin (Homo sapiens) (UniProt P68371+Q9H4B7+P0DPH7+P68366+Q13509+Q71U36+P04350+Q3ZCM7+P07437+P68363+Q9BQE3+Q6PEY2+Q13885+Q9BVA1+Q9BUF5)", "assay": "Induction of tubulin polymerization (unknown origin) at 10 to 40 uM measured every min for 1 hr in presence of PDT", "format": "protein-complex assay", "method_in_brief": "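Tubulin 3 mg/mL in 80 mM PIPES pH 6.9, 2 mM MgCl2, 0.5 mM EGTA, 1 mM GTP, 15% glycerol at 37 °C with test compounds at varied concentrations; turbidity at 340 nm read every min for 1 h; podophyllotoxin inhibitor and paclitaxel stabiliser references, DMSO negative control.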"}, "[3]": {"test_system": "MDA-MB-231", "assay": "Cell cycle arrest in human MDA-MB-231 cells assessed as increase in sub-diploid population after 24 hrs by propidium iodide staining-based FACS analysis", "format": "functional", "method_in_brief": "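MDA-MB-231 grown in DMEM with 10% FBS at 37 °C, 5% CO2; 24 h treatment, then cold-PBS wash, 2 × 10⁶ cells/ml, absolute-ethanol fixation, RNase A, propidium iodide 50 µg/mL for 30 min at room temperature; flow cytometric DNA content, sub-diploid fraction scored.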"}, "[4]": {"test_system": "MCF7", "assay": "Cell cycle arrest in human MCF7 cells assessed as decrease in S phase at 5 to 30 uM after 24 hrs by propidium iodide staining-based FACS analysis relative to untreated control", "format": "functional", "method_in_brief": "(§1)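 MCF-7 in DMEM, 10% FBS, 37 °C, 5% CO2; treated 24 h, harvested, washed cold PBS, resuspended 2 × 10⁶ cells/ml, fixed absolute ethanol, RNase A treated, propidium iodide (50 µg/mL) 30 min room temperature; DNA content by flow cytometry; phase distribution versus untreated control.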"}, "[5]": {"test_system": "MDA-MB-231", "assay": "Cytotoxicity against human MDA-MB-231 cells after 48 to 72 hrs by MTT assay", "format": "functional, cell-based", "method_in_brief": "(§2)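 Cells in DMEM, 10% FBS, 37 °C, 5% CO2, plated and incubated 24 h; compounds diluted in phenol-red-free DMEM with 0.5% FBS, vehicle control; after exposure, MTT (5 mg/mL stock) added 3 h, formazan dissolved in DMSO, absorbance 570 nm; IC50 derived; podophyllotoxin and tamoxifen positive controls.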"}, "[6]": {"test_system": "MCF7", "assay": "Cytotoxicity against human MCF7 cells after 48 to 72 hrs by MTT assay", "format": "functional, cell-based", "method_in_brief": "as §2"}, "[7]": {"test_system": "HEK293", "assay": "Cytotoxicity against human HEK293 cells after 24 hrs by MTT assay", "format": "cell-based", "details": "HEK293, 24 h", "method_in_brief": "as §2"}, "[8]": {"test_system": "MDA-MB-231", "assay": "Cytotoxicity against human MDA-MB-231 cells after 24 hrs by MTT assay", "format": "functional, cell-based", "details": "MDA-MB-231, 24 h", "method_in_brief": "as §2"}, "[9]": {"test_system": "MDA-MB-231", "assay": "Cytotoxicity against human MDA-MB-231 cells after 48 hrs by MTT assay", "format": "functional, cell-based", "details": "MDA-MB-231, 48 h", "method_in_brief": "as §2"}, "[10]": {"test_system": "Mus musculus", "assay": "Toxicity in Swiss albino mouse assessed as change in basophil count at 5 to 1000 mg/kg, po relative to control", "format": "organism-based", "set-up": "dose 5-1000 mg/kg, route oral", "details": "in vivo"}, "[11]": {"test_system": "Mus musculus", "assay": "Toxicity in Swiss albino mouse assessed as change in monocyte count at 5 to 1000 mg/kg, po relative to control", "format": "organism-based", "set-up": "dose 5-1000 mg/kg, route oral", "details": "in vivo"}, "[12]": {"test_system": "MCF7", "assay": "Cell cycle arrest in human MCF7 cells assessed as accumulation at G2/M phase at 5 to 30 uM after 24 hrs by propidium iodide staining-based FACS analysis", "format": "functional", "method_in_brief": "as §1"}, "[13]": {"test_system": "Mus musculus", "assay": "Toxicity in Swiss albino mouse assessed as relative brain weight at 5 to 1000 mg/kg, po relative to control", "format": "organism-based", "set-up": "dose 5-1000 mg/kg, route oral", "details": "in vivo", "method_in_brief": "(§3)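 One oral dose (5–1000 mg/kg; DMSO then 0.7% carboxymethyl cellulose vehicle; controls vehicle-only) was given to groups of 6 mice (3 male, 3 female). On day 7 the animals were sacrificed and necropsied for gross pathology. Absolute and relative weights of vital organs were recorded and compared with control.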"}, "[14]": {"test_system": "Mus musculus", "assay": "Toxicity in Swiss albino mouse assessed as relative kidney weight at 5 to 1000 mg/kg, po relative to control", "format": "organism-based", "set-up": "dose 5-1000 mg/kg, route oral", "details": "in vivo", "method_in_brief": "as §3"}, "[15]": {"test_system": "Mus musculus", "assay": "Toxicity in Swiss albino mouse assessed as relative liver weight at 5 to 1000 mg/kg, po relative to control", "format": "organism-based", "set-up": "dose 5-1000 mg/kg, route oral", "details": "in vivo", "method_in_brief": "as §3"}, "[16]": {"test_system": "Mus musculus", "assay": "Toxicity in Swiss albino mouse assessed as change in cholesterol level at 300 mg/kg, po (reference value: 81.64 +/- 4.26 mg/dL)", "format": "organism-based", "set-up": "dose 300 mg/kg, route oral", "details": "in vivo"}, "[17]": {"test_system": "Mus musculus", "assay": "Toxicity in Swiss albino mouse assessed as change in triglyceride level at 1000 mg/kg, po (reference value: 121.45 +/- 24.02 mg/dL)", "format": "organism-based", "set-up": "dose 1000 mg/kg, route oral", "details": "in vivo"}, "[18]": {"test_system": "Mus musculus", "assay": "Toxicity in Swiss albino mouse assessed as change in triglyceride level at 5 mg/kg, po (reference value: 121.45 +/- 24.02 mg/dL)", "format": "organism-based", "set-up": "dose 5 mg/kg, route oral", "details": "in vivo"}, "[19]": {"test_system": "Mus musculus", "assay": "Toxicity in Swiss albino mouse assessed as change in creatinine level at 300 mg/kg, po (reference value: 0.63 +/- 0.18 mg/dL)", "format": "organism-based", "set-up": "dose 300 mg/kg, route oral", "details": "in vivo"}, "[20]": {"test_system": "Mus musculus", "assay": "Toxicity in Swiss albino mouse assessed as change in albumin level at 1000 mg/kg, po (reference value: 3.35 +/- 0.51 g/dL)", "format": "organism-based", "set-up": "dose 1000 mg/kg, route oral", "details": "in vivo"}, "[21]": {"test_system": "Mus musculus", "assay": "Toxicity in Swiss albino mouse assessed as change in albumin level at 300 mg/kg, po (reference value: 3.35 +/- 0.51 g/dL)", "format": "organism-based", "set-up": "dose 300 mg/kg, route oral", "details": "in vivo"}, "[22]": {"test_system": "Mus musculus", "assay": "Toxicity in Swiss albino mouse assessed as change in albumin level at 50 mg/kg, po (reference value: 3.35 +/- 0.51 g/dL)", "format": "organism-based", "set-up": "dose 50 mg/kg, route oral", "details": "in vivo"}, "[23]": {"test_system": "Mus musculus", "assay": "Toxicity in Swiss albino mouse assessed as change in SGOT level at 1000 mg/kg, po (reference value: 25.27 +/- 1.32 U/L)", "format": "organism-based", "set-up": "dose 1000 mg/kg, route oral", "details": "in vivo"}, "[24]": {"test_system": "Mus musculus", "assay": "Toxicity in Swiss albino mouse assessed as change in SGOT level at 5 mg/kg, po (reference value: 25.27 +/- 1.32 U/L)", "format": "organism-based", "set-up": "dose 5 mg/kg, route oral", "details": "in vivo"}, "[25]": {"test_system": "Mus musculus", "assay": "Toxicity in Swiss albino mouse assessed as change in ALKP level at 1000 mg/kg, po (reference value: 218.67 +/- 12.43 U/L)", "format": "organism-based", "set-up": "dose 1000 mg/kg, route oral", "details": "in vivo"}, "[26]": {"test_system": "Mus musculus", "assay": "Toxicity in Swiss albino mouse assessed as change in WBC count at 1000 mg/kg, po (reference value: 14.2 +/- 7.49 X 10^3/mm'3)", "format": "organism-based", "set-up": "dose 1000 mg/kg, route oral", "details": "in vivo"}, "[27]": {"test_system": "Mus musculus", "assay": "Toxicity in Swiss albino mouse assessed as change in WBC count at 50 mg/kg, po (reference value: 14.2 +/- 7.49 X 10^3/mm'3)", "format": "organism-based", "set-up": "dose 50 mg/kg, route oral", "details": "in vivo"}, "[28]": {"test_system": "Mus musculus", "assay": "Toxicity in Swiss albino mouse assessed as change in RBC count at 1000 mg/kg, po (reference value: 5.43 +/- 0.27 million/mm'3)", "format": "organism-based", "set-up": "dose 1000 mg/kg, route oral", "details": "in vivo"}, "[29]": {"test_system": "Mus musculus", "assay": "Toxicity in Swiss albino mouse assessed as change in RBC count at 5 mg/kg, po (reference value: 5.43 +/- 0.27 million/mm'3)", "format": "organism-based", "set-up": "dose 5 mg/kg, route oral", "details": "in vivo"}, "[30]": {"test_system": "Mus musculus", "assay": "Toxicity in Swiss albino mouse assessed as change in total haemoglobin level at 1000 mg/kg, po (reference value: 11.39 +/- 0.84 g/dL)", "format": "organism-based", "set-up": "dose 1000 mg/kg, route oral", "details": "in vivo"}, "[31]": {"test_system": "Mus musculus", "assay": "Toxicity in Swiss albino mouse assessed as change in total haemoglobin level at 5 mg/kg, po (reference value: 11.39 +/- 0.84 g/dL)", "format": "organism-based", "set-up": "dose 5 mg/kg, route oral", "details": "in vivo"}}, "note": "Activity calls are given as the source filed them. The rule behind the calls is not given here."}
{"smiles": "CCOC(=O)/C=C/c1ccc(O)c(/C(=C/c2ccc(O)cc2)C(=O)OCC)c1", "values": [{"measurement": "Activity", "setting": "[1]", "value": "inactive"}, {"measurement": "Activity", "setting": "[2]", "value": "inactive"}, {"measurement": "Activity", "setting": "[3]", "value": "Dose-dependent effect"}, {"measurement": "Activity", "setting": "[4]", "value": "Active"}, {"measurement": "Activity", "setting": "[5]", "value": "Active"}, {"measurement": "Activity", "setting": "[6]", "value": "Active"}, {"measurement": "IC50", "setting": "[7]", "value": 12, "unit": "µM"}, {"measurement": "IC50", "setting": "[8]", "value": 15, "unit": "µM"}, {"measurement": "IC50", "setting": "[9]", "value": 6.47, "unit": "µM"}, {"measurement": "Activity", "setting": "[10]", "value": "Non-toxic"}, {"measurement": "Activity", "setting": "[11]", "value": "Non-toxic"}, {"measurement": "Activity", "setting": "[12]", "value": "Active"}, {"measurement": "Activity", "setting": "[13]", "value": "Non-toxic"}, {"measurement": "Activity", "setting": "[14]", "value": "Non-toxic"}, {"measurement": "Activity", "setting": "[15]", "value": "Non-toxic"}, {"measurement": "Activity", "setting": "[16]", "value": 77.65, "unit": "mg/dL"}, {"measurement": "Activity", "setting": "[17]", "value": 156.83, "unit": "mg/dL"}, {"measurement": "Activity", "setting": "[18]", "value": 106.46, "unit": "mg/dL"}, {"measurement": "Activity", "setting": "[19]", "value": 0.79, "unit": "mg/dL"}, {"measurement": "Activity", "setting": "[20]", "value": 3.86, "unit": "g/dL"}, {"measurement": "Activity", "setting": "[21]", "value": 2.59, "unit": "g/dL"}, {"measurement": "Activity", "setting": "[22]", "value": 2.76, "unit": "g/dL"}, {"measurement": "Activity", "setting": "[23]", "value": 53.29, "unit": "U/L"}, {"measurement": "Activity", "setting": "[24]", "value": 27.67, "unit": "U/L"}, {"measurement": "Activity", "setting": "[25]", "value": 143.89, "unit": "U/L"}, {"measurement": "Activity", "setting": "[26]", "value": 15.94, "unit": "×10³ /mm3"}, {"measurement": "Activity", "setting": "[27]", "value": 14.7, "unit": "×10³ /mm3"}, {"measurement": "Activity", "setting": "[28]", "value": 5.15, "unit": "million/mm3"}, {"measurement": "Activity", "setting": "[29]", "value": 5.99, "unit": "million/mm3"}, {"measurement": "Activity", "setting": "[30]", "value": 13.32, "unit": "g/dL"}, {"measurement": "Activity", "setting": "[31]", "value": 12.35, "unit": "g/dL"}]}
